Calls of active or inactive are those of the source.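 Rule for the calls: active = LXR activation with EC50, the half-maximal effective concentration, of 10 µM or lower; inactive = the rest.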
Biological target: Oxysterols receptor LXR-beta (Homo sapiens) (UniProt P55055)
Assay: LXR activator potency, GAL4 reporter, dose response, selectivity assay for RORA inverse agonist project, cell-based, luminescence, powder sample (AID 463150)
Settings: HEK293T GAL4-LXR LBD luciferase reporter, 18-24 h
In short: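 System – HEK293T with GAL4-LXR LBD fusion and UAS luciferase reporter · Dosing – 10-point dilution series, top nominal concentration 10 µM · Timing – 24 h bulk reverse transfection before replating, then 20 h compound exposure · Signal – luciferase reporter luminescence · Read-out – EC50 from sigmoidal fit of percent activation · Controls – DMSO-treated cells as normalization reference for luminescence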

Oxysterols receptor LXR-beta (Homo sapiens), sequence (P55055 whole entry, looked up, the tested form may be a part): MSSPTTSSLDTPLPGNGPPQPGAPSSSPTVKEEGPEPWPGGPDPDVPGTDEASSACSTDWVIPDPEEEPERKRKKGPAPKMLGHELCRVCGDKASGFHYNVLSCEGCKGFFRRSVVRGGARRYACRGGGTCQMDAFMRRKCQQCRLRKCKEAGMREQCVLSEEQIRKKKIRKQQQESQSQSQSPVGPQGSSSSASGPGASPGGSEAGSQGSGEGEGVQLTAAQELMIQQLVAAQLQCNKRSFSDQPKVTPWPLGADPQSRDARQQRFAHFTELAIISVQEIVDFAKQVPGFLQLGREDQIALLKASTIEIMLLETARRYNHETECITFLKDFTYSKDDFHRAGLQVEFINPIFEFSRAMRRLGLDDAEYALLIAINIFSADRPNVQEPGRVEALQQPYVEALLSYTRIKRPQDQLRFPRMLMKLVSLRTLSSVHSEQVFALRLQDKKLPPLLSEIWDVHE

EC50: > 10 µM (inactive)
Compound: O=S(=O)(Nc1ccc(C(O)(C(F)(F)F)C(F)(F)F)cc1)c1cccs1

From PubChem BioAssay AID463150 (The Scripps Research Institute Molecular Screening Center, 2010)
